Experimental data taken from publication PMC4604364 (Antimicrobial Agents and Chemotherapy, 2015).
≈ marks a conversion by molar mass, not a printed value.

What was measured:
[1] = test system: S. aureus RN450 (wild type, tetracycline susceptible); assay: Microdilution MIC, S. aureus wild type; assay type: cell-based; conditions: Staphylococcus aureus, read-out: MIC, S. aureus wild type
[2] = test system: S. aureus MRSA 5 (MRSA, ribosome protection, Tet M); assay: Microdilution MIC, S. aureus Tet M; assay type: cell-based; conditions: Staphylococcus aureus, read-out: MIC, S. aureus Tet M
[3] = test system: S. aureus RN4250 (tetracycline efflux, Tet K); assay: Microdilution MIC, S. aureus Tet K; assay type: cell-based; conditions: Staphylococcus aureus, read-out: MIC, S. aureus Tet K
[4] = test system: E. faecalis JH2-2 (wild type, tetracycline susceptible); assay: Microdilution MIC, E. faecalis wild type; assay type: cell-based; conditions: Enterococcus faecalis, read-out: MIC, E. faecalis wild type
[5] = test system: E. faecalis JH2-2(pAM211) (ribosome protection, Tet M); assay: Microdilution MIC, E. faecalis Tet M; assay type: cell-based; conditions: Enterococcus faecalis, read-out: MIC, E. faecalis Tet M
[6] = test system: E. faecalis JH2-2(pMV158) (tetracycline efflux, Tet L); assay: Microdilution MIC, E. faecalis Tet L; assay type: cell-based; conditions: Enterococcus faecalis, read-out: MIC, E. faecalis Tet L
[7] = test system: E. faecium 494 (Tet M plus Tet L); assay: Microdilution MIC, E. faecium Tet M + L; assay type: cell-based; conditions: Enterococcus faecium, read-out: MIC, E. faecium Tet M + L
[8] = test system: S. pneumoniae 157E (wild type, tetracycline susceptible); assay: Microdilution MIC, S. pneumoniae wild type; assay type: cell-based; conditions: Streptococcus pneumoniae, read-out: MIC, S. pneumoniae wild type
[9] = test system: S. pneumoniae ATCC 700905 (ribosome protection, Tet M); assay: Microdilution MIC, S. pneumoniae Tet M; assay type: cell-based; conditions: Streptococcus pneumoniae, ATCC700905, read-out: MIC, S. pneumoniae Tet M
[10] = test system: S. aureus MRSA 5 (Tet M); assay: Serum MIC, S. aureus MRSA 5; assay type: cell-based; conditions: Staphylococcus aureus, read-out: S. aureus MRSA 5 (Tet M) serum MIC, None
[11] = test system: S. aureus MRSA 5 (Tet M); assay: S. aureus MRSA 5 thigh wound infection model in mice; assay type: in vivo; conditions: 24 h after single subcutaneous injection of 20 mg/kg
[12] = Pharmacokinetics in nonhuman primates; assay type: in vivo, Cynomolgus monkeys; conditions: for AUC / Cmax / Tmax / half-life / bioavailability: cynomolgus monkey, plasma
Summary of the method: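 Cynomolgus monkeys were dosed intravenously (infusion ending at 0.25 h) or orally. Plasma was sampled predose and at 0.25, 0.5, 1, 3, 5, 7, 16 and 24 h. Protein was precipitated with acetonitrile containing 0.1% formic acid, then centrifuged. The supernatant was dried, reconstituted in methanol-water (1:1) and quantified by LC-MS/MS. PK parameters came from noncompartmental analysis.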

[13] = test system: Gram-positive screening panel organisms (S. aureus, Enterococcus spp., S. pneumoniae); assay: MIC ranges over the Gram-positive screening panel; assay type: cell-based; conditions: read-out: MIC range against resistant organisms

| SMILES | MIC [1] [µg/mL] | MIC [2] [µg/mL] | MIC [3] [µg/mL] | MIC [4] [µg/mL] | MIC [5] [µg/mL] | MIC [6] [µg/mL] | MIC [7] [µg/mL] | MIC [8] [µg/mL] | MIC [9] [µg/mL] | MIC [10] [µg/mL] | reduction of colony count relative to untreated control animals [11] [log10] | AUC ([12]; po, 5 mg/kg) [ng·h/mL] | Cmax ([12]; po, 5 mg/kg) [ng/mL] | Tmax ([12]; po, 5 mg/kg) [h] | bioavailability ([12]; po, 5 mg/kg) [%] | half-life ([12]; po, 5 mg/kg) [h] | AUC ([12]; iv, 5 mg/kg) [ng·h/mL] | Cmax ([12]; iv, 5 mg/kg) [ng/mL] | Tmax ([12]; iv, 5 mg/kg) [h] | half-life ([12]; iv, 5 mg/kg) [h] | further results |
| --- | --- | --- | --- | --- | --- | --- | --- | --- | --- | --- | --- | --- | --- | --- | --- | --- | --- | --- | --- | --- | --- |
| CN(C)c1cc(CNCC(C)(C)C)c(O)c2c1C[C@H]1C[C@H]3[C@H](N(C)C)C(O)=C(C(N)=O)C(=O)[C@@]3(O)C(O)=C1C2=O [Compound 27, 9-neopentylaminomethylminocycline] | 0.25 (≈ 0.449 µM) | 0.25 (≈ 0.449 µM) | 0.25 (≈ 0.449 µM) | 0.25 (≈ 0.449 µM) | 0.5 (≈ 0.898 µM) | 0.5 (≈ 0.898 µM) | 0.5 | < 0.06 | < 0.06 | 0.25 (≈ 0.449 µM) | 2.49 to 3.11 | 5300 | 410 | 2.3 | 31 | 11.1 |  |  |  |  | tolerability after intravenous infusion ([12]; Cynomolgus monkeys): well tolerated; AUC ([12]; iv, 2.6 mg/kg): 9000 ng·h/mL; Cmax ([12]; iv, 2.6 mg/kg): 1880 ng/mL; Tmax ([12]; iv, 2.6 mg/kg): 0.2 h; half-life ([12]; iv, 2.6 mg/kg): 14.4 h; oral plasma exposure relative to tigecycline ([12]; oral administration, monkeys): 10 fold; MIC [13]: 0.06 to 0.5 µg/mL (≈ 0.108 to 0.898 µM) |
| CN(C)c1ccc(O)c2c1C[C@H]1C[C@H]3[C@H](N(C)C)C(O)=C(C(N)=O)C(=O)[C@@]3(O)C(O)=C1C2=O [Minocycline, minocycline] | 0.25 (≈ 0.546 µM) | 2 (≈ 4.37 µM) | 0.5 (≈ 1.09 µM) | 0.5 (≈ 1.09 µM) | 16 (≈ 35 µM) | 0.5 (≈ 1.09 µM) | 16 | < 0.06 | 8 (≈ 17.5 µM) | 2 (≈ 4.37 µM) | 0.98 | 22100 | 2200 | 3 | 80 | 7 | 27600 | 14800 | 0.1 | 10.4 |  |
| CN(C)[C@@H]1C(O)=C(C(N)=O)C(=O)[C@@]2(O)C(O)=C3C(=O)c4c(O)cccc4[C@@](C)(O)[C@H]3C[C@@H]12 [Tetracycline, tetracycline] | < 0.06 | 32 (≈ 72 µM) | > 64 | 0.25 (≈ 0.563 µM) | > 64 | 64 (≈ 144 µM) | > 64 | < 0.06 | 32 (≈ 72 µM) |  |  |  |  |  |  |  |  |  |  |  |  |
| CN(C)c1cc(NC(=O)CNC(C)(C)C)c(O)c2c1C[C@H]1C[C@H]3[C@H](N(C)C)C(O)=C(C(N)=O)C(=O)[C@@]3(O)C(O)=C1C2=O [Tigecycline, tigecycline] | 0.25 (≈ 0.427 µM) | 0.25 (≈ 0.427 µM) | 0.5 (≈ 0.854 µM) | 0.5 (≈ 0.854 µM) | 0.5 (≈ 0.854 µM) | 0.5 (≈ 0.854 µM) | 0.5 | < 0.06 | < 0.06 | 0.25 (≈ 0.427 µM) |  | 500 | 40 | 4 | 3.1 | 3.4 | 16300 | 23200 | 0.2 | 10.9 |  |
| CN[C@H](CC(C)C)C(=O)N[C@H]1C(=O)N[C@@H](CC(N)=O)C(=O)N[C@H]2C(=O)N[C@H]3C(=O)N[C@H](C(=O)N[C@H](C(=O)O)c4cc(O)cc(O)c4-c4cc3ccc4O)[C@H](O)c3ccc(c(Cl)c3)Oc3cc2cc(c3O[C@@H]2O[C@H](CO)[C@@H](O)[C@H](O)[C@H]2O[C@H]2C[C@](C)(N)[C@H](O)[C@H](C)O2)Oc2ccc(cc2Cl)[C@H]1O [Vancomycin] | 0.5 (≈ 0.345 µM) | 0.5 (≈ 0.345 µM) | 0.25 (≈ 0.173 µM) | 1 (≈ 0.69 µM) | 1 (≈ 0.69 µM) | 1 (≈ 0.69 µM) | > 64 | 0.25 (≈ 0.173 µM) | 0.25 (≈ 0.173 µM) | 0.5 (≈ 0.345 µM) |  |  |  |  |  |  |  |  |  |  |  |
